The target in test [1] is Prothrombin (Homo sapiens, UniProt P00734). Briefly: Inhibitory activity against human Thrombin. Put shortly:
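Human thrombin at 1 nM final, in Tris 0.05 M, NaCl 0.15 M, 0.1% PEG-8000, pH 7.5, room temperature. Enzyme and compound preincubated 30 min; reaction started with Pefachrome TH (50 μM final). Absorbance at 405 nm followed for 5 min. IC50 is the level that halves control initial velocity; apparent Ki by Cheng-Prusoff, assuming competitive inhibition.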

For test [2], the target named is Coagulation factor X (Homo sapiens, UniProt P00742). The experiment in a line: Inhibitory activity against human Coagulation factor X. In short, it runs like this: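 Human factor Xa at 1 nM final, in 0.05 M Tris, 0.15 M NaCl, 0.1% PEG-8000, pH 7.5, room temperature. Compound preincubated with enzyme 30 min, then Spectrozyme FXa added (200 μM final). Run in triplicate. IC50 taken from initial velocities; Ki by Cheng-Prusoff, assuming competitive inhibition.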

For test [3], the target named is Cationic trypsin (Bos taurus). The experiment in a line: Inhibitory activity against bovine trypsin.

Coagulation factor X, sequence (P00742 41-179 limits assumed): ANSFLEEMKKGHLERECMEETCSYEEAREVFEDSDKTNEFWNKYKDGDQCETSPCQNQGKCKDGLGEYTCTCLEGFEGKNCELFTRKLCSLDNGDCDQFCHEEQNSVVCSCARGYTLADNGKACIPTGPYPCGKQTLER
Coagulation factor X, sequence (P00742 235-488 limits assumed): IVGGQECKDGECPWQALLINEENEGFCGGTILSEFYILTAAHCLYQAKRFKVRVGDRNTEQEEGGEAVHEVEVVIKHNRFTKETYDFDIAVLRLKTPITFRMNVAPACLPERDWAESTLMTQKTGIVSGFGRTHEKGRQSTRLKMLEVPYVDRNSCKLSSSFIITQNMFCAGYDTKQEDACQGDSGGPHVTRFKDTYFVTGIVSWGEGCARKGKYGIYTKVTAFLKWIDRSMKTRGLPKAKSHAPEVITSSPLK

Broadly, the IC50 is the concentration that inhibits the measured activity by half. Turning to `COC(=O)C(Cc1cccc(C(=N)N)c1)C(/C=C/c1ccccc1)NC(=O)c1ccc(-c2ccc(OC)cc2OC)cc1` (stereo unspecified), the IC50 in test [1] was determined as 3500 nM; in test [2] it was 90 nM; in test [3], 2900 nM. `COC(=O)C(Cc1cccc(C(=N)N)c1)C(/C=C/c1ccccc1)NC(=O)c1ccccc1C` (stereo unspecified) showed an IC50 in test [2] of 1200 nM.

Regarding `COC(=O)C(Cc1cccc(C(=N)N)c1)C(/C=C/c1ccccc1)NC(=O)c1ccc2ccccc2c1` (stereo unspecified), in test [2], the IC50 was determined as 160 nM. In the case of `CC(=O)OCC(Cc1cccc(C(=N)N)c1)C(/C=C/c1ccccc1)NC(=O)c1ccc(-c2ccccc2)cc1` (stereo unspecified), the 50% inhibitory concentration (IC50) worked out at 3800 nM in test [1] and 360 nM in test [2]. For `COC(=O)C(Cc1cccc(C(=N)N)c1)C(/C=C/c1ccccc1)NC(=O)c1ccc(-c2ccccc2OC)cc1` (stereo unspecified), the IC50 in test [1] worked out at 3300 nM; in test [2], 50 nM; in test [3], 1800 nM. As to `COC(=O)C(Cc1cccc(C(=N)N)c1)C(/C=C/c1ccccc1)NC(=O)c1ccc(-c2ccccc2C)cc1` (stereo unspecified), the figures for the IC50 in test [1], in test [2] and in test [3] were 9000 nM, 90 nM and 3100 nM, respectively. `COC(=O)C(Cc1cccc(C(=N)N)c1)C(/C=C/c1ccccc1)NC(=O)C1CCC(C2CCCCC2)CC1` (stereo unspecified) returned an IC50 in test [2] of 1120 nM. As for `COC(=O)C(Cc1cccc(C(=N)N)c1)C(/C=C/c1ccccc1)NS(=O)(=O)c1ccc(-c2ccccc2)cc1` (stereo unspecified), the IC50 in test [2] amounted to 1970 nM. Turning to `COC(=O)C(Cc1cccc(C(=N)N)c1)C(/C=C/c1ccccc1)NC(=O)c1ccc(-c2ccccc2)cc1` (stereo unspecified), the IC50 was found to be 18000 nM in test [1] and 110 nM in test [2].

Take `COC(=O)[C@H](Cc1cccc(C(=N)N)c1)[C@@H](/C=C/c1ccccc1)NC(=O)c1ccccc1`: the half-inhibitory concentration (IC50) in test [2] is 700 nM.

`COC(=O)C(Cc1cccc(C(=N)N)c1)C(/C=C/c1ccccc1)NC(=O)c1ccc(C2CCCCC2)cc1` (stereo unspecified): the IC50 in test [2] was determined as 580 nM. In the case of `CCc1ccccc1-c1ccc(C(=O)NC(/C=C/c2ccccc2)C(Cc2cccc(C(=N)N)c2)C(=O)OC)cc1` (stereo unspecified), the IC50 in test [1] was 5300 nM; in test [2] it was 380 nM. Turning to `COC(=O)C(Cc1cccc(C(=N)N)c1)C(/C=C/c1ccccc1)NC(=O)c1ccc(Cc2ccccc2)cc1` (stereo unspecified), in test [2], half-maximal inhibition (IC50) required 460 nM.

Take `COC(=O)C(Cc1cccc(C(=N)N)c1)C(/C=C/c1ccccc1)NC(=O)c1ccc(-c2cccc(OC)c2)cc1` (stereo unspecified): the IC50 in test [1] came to 2400 nM; in test [2] it was 110 nM; in test [3] it was 2200 nM. On to `CCOc1cccc(-c2ccc(C(=O)NC(/C=C/c3ccccc3)C(Cc3cccc(C(=N)N)c3)C(=O)OC)cc2)c1` (stereo unspecified), for which the IC50 turned out to be 4300 nM in test [1], 180 nM in test [2] and 3600 nM in test [3]. `N=C(N)c1cccc(CC(C(=O)O)C(/C=C/c2ccccc2)NC(=O)c2ccc(-c3ccccc3)cc2)c1` (stereo unspecified): the figures for the IC50 in test [1] and in test [2] were 7700 nM and 2700 nM, respectively.

`COC(=O)C(Cc1cccc(C(=N)N)c1)C(/C=C/c1ccccc1)NC(=O)c1ccc(Oc2ccccc2)cc1` (stereo unspecified) displayed an IC50 in test [2] of 1220 nM. For the molecule `CCOc1ccc(-c2ccc(C(=O)NC(/C=C/c3ccccc3)C(Cc3cccc(C(=N)N)c3)C(=O)OC)cc2)cc1` (stereo unspecified), the figures for the 50% inhibitory concentration (IC50) in test [1], in test [2] and in test [3] were 2000 nM, 360 nM and 2800 nM, respectively. `COC(=O)[C@@H](Cc1cccc(C(=N)N)c1)[C@@H](/C=C/c1ccccc1)NC(=O)c1ccccc1` registered a half-maximal inhibitory concentration (IC50) in test [2] of 2000 nM. For the molecule `CN(C)C(=O)C(Cc1cccc(C(=N)N)c1)C(/C=C/c1ccccc1)NC(=O)c1ccc(-c2ccccc2)cc1` (stereo unspecified), the half-maximal inhibitory concentration (IC50) in test [2] turned out to be 4400 nM. Same read-out and setting: the same measure for `COC(=O)C(Cc1cccc(C(=N)N)c1)C(/C=C/c1ccccc1)NC(=O)c1ccc(C)cc1` (stereo unspecified): 600 nM; for `CCc1ccc(-c2ccc(C(=O)NC(/C=C/c3ccccc3)C(Cc3cccc(C(=N)N)c3)C(=O)OC)cc2)cc1` (stereo unspecified): 890 nM.

For the molecule `CCOc1ccccc1-c1ccc(C(=O)NC(/C=C/c2ccccc2)C(Cc2cccc(C(=N)N)c2)C(=O)OC)cc1` (stereo unspecified), the IC50 in test [1] was 3800 nM; in test [2], 60 nM; in test [3] it was 1800 nM. As to `COC(=O)C(Cc1cccc(C(=N)N)c1)C(/C=C/c1ccccc1)NC(=O)c1ccc(-c2ccc(OC)c(OC)c2)cc1` (stereo unspecified), the half-maximal inhibitory concentration (IC50) turned out to be 4700 nM in test [1] and 30 nM in test [2]. Regarding `COC(=O)C(Cc1cccc(C(=N)N)c1)C(/C=C/c1ccccc1)NC(=O)c1ccc(-c2cccc(C)c2)cc1` (stereo unspecified), the half-inhibitory concentration (IC50) in test [1] was determined as 7200 nM; in test [2], 120 nM.

With `CCc1cccc(-c2ccc(C(=O)NC(/C=C/c3ccccc3)C(Cc3cccc(C(=N)N)c3)C(=O)OC)cc2)c1` (stereo unspecified), the half-inhibitory concentration (IC50) amounted to 1700 nM in test [1], 390 nM in test [2] and 2600 nM in test [3]. On to `COC(=O)C(Cc1cccc(C(=N)N)c1)C(/C=C/c1ccccc1)NC(=O)c1ccc(-c2ccc(OC)cc2)cc1` (stereo unspecified), for which the concentration for half-maximal inhibition (IC50) in test [1] is 2700 nM; in test [2], 80 nM; in test [3] it was 2900 nM. With `N=C(N)c1cccc(CCC(/C=C/c2ccccc2)NC(=O)c2ccc(-c3ccccc3)cc2)c1` (stereo unspecified), the IC50 came to 31000 nM in test [1] and 950 nM in test [2]. Regarding `COC(=O)C(Cc1cccc(C(=N)N)c1)C(/C=C/c1ccccc1)NC(=O)c1cccc(C)c1` (stereo unspecified), in test [2], half-maximal inhibition (IC50) required 1100 nM. `COC(=O)C(Cc1cccc(C(=N)N)c1)C(/C=C/c1ccccc1)NC(=O)c1ccccc1` (stereo unspecified): in test [2], the IC50 was found to be 700 nM.

`COC(=O)C(Cc1cccc(C(=N)N)c1)C(/C=C/c1ccccc1)NC(=O)c1cccc2ccccc12` (stereo unspecified) gave a concentration for half-maximal inhibition (IC50) in test [2] of 790 nM.

Regarding `COC(=O)C(Cc1cccc(C(=N)N)c1)C(/C=C/c1ccccc1)NC(=O)c1ccc(-c2ccc(C)cc2)cc1` (stereo unspecified), the results for the half-maximal inhibitory concentration (IC50) in test [1], in test [2] and in test [3] were 4800 nM, 240 nM and 2800 nM, respectively.

In the case of `COCC(Cc1cccc(C(=N)N)c1)C(/C=C/c1ccccc1)NC(=O)c1ccc(-c2ccccc2)cc1` (stereo unspecified), the half-maximal inhibitory concentration (IC50) worked out at 8700 nM in test [1], 540 nM in test [2] and 10000 nM in test [3]. Take `N=C(N)c1cccc(CC(CO)C(/C=C/c2ccccc2)NC(=O)c2ccc(-c3ccccc3)cc2)c1` (stereo unspecified): the midpoint of inhibition in test [2], the IC50, lay at 650 nM. For the molecule `COC(=O)[C@H](Cc1cccc(C(=N)N)c1)[C@@H](CCc1ccccc1)NC(=O)c1ccc(-c2ccccc2)cc1`, it took 60 nM to reach half-maximal inhibition in test [2] (IC50). In test [2], `COC(=O)C(Cc1cccc(C(=N)N)c1)C(CCc1ccccc1)NC(=O)c1ccc(-c2ccccc2)cc1` (stereo in doubt; 8a) showed a concentration for half-maximal inhibition (IC50) of 60 nM. Turning to `COC(=O)C(Cc1cccc(C(=N)N)c1)C(CCc1ccccc1)NC(=O)c1ccc(-c2ccccc2)cc1` (stereo in doubt; 8b), half-maximal inhibition in test [2] (IC50) required 310 nM.
